Residue numbers refer to the chain shown, from its start. The source made the active and inactive calls. The calls are words filed in the database; no cut-off is given here.
Tests used:
[1] = tested on: T1, Histone deacetylase 8 (Homo sapiens), Q9BY41 [C153A]; test: Binding affinity to human HDAC8 C153A mutant assessed as loss of activity at 2 to 10 uM by Fluor-de-Lys activity assay
T1 sequence (whole entry): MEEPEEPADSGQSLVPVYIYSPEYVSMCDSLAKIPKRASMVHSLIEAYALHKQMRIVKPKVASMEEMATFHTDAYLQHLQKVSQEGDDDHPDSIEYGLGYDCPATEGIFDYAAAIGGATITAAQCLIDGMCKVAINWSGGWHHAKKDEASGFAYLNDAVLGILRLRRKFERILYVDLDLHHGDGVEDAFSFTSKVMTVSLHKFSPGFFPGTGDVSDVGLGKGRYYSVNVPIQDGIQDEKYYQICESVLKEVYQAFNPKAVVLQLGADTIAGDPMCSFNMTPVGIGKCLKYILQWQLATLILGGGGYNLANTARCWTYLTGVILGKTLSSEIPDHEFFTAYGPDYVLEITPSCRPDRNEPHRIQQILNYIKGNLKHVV
Summary of the method: (§1)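 Same as the wild-type method, but using the C153A HDAC8 mutant at 2 μM to start the reaction. Zn2+-reconstituted enzyme; 150 μM Fluor-de-Lys substrate with inhibitor at 30 °C, pH 8.0. Time-point aliquots quenched with trypsin/TSA. Product/substrate fluorescence ratio (ex 340, em 450/380 nm) gives progress curves.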

[2] = molecular target: T2, Protein deacetylase HDAC6 (Homo sapiens, UniProt Q9UBN7); test: Inhibition of human recombinant HDAC6 using MAZ1600 as fluorogenic substrate measured every 5 mins by optimized homogenous fluorescence based assay
T2 sequence (Q9UBN7 whole entry): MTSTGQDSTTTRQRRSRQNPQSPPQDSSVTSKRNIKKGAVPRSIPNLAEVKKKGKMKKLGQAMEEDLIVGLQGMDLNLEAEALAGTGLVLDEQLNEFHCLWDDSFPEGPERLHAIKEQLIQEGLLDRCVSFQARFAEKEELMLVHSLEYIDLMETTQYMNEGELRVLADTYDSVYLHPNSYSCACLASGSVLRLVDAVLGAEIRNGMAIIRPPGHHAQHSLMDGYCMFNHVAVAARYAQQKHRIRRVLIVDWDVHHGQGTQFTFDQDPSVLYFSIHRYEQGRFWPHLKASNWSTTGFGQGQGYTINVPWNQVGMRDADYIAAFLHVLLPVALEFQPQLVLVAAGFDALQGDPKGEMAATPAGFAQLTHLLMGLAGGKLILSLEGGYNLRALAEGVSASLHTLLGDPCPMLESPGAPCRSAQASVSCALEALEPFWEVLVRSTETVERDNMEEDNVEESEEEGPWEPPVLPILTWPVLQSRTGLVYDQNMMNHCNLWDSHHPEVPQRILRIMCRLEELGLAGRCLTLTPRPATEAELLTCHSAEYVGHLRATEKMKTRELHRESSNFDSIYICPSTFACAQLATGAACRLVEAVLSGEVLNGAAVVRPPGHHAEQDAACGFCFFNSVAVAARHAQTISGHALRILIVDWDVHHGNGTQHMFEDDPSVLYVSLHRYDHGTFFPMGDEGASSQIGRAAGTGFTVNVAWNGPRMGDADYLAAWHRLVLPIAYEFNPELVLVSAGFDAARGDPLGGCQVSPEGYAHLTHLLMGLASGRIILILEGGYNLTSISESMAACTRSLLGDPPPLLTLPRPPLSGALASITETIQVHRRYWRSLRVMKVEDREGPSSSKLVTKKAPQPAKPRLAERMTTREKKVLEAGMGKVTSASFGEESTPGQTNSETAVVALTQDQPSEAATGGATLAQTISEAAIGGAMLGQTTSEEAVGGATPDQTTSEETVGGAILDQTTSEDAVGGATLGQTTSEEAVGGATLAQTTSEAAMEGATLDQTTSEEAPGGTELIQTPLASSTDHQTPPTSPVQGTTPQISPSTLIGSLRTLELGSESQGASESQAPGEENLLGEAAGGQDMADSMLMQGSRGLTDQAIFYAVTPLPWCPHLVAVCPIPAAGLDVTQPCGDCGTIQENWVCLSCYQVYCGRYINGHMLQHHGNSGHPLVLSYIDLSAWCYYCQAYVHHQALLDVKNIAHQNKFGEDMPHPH

[3] = Prodrug activation assessed as GSH reactivity in HEPES buffer at pH 7.4 by LC-MS analysis
Summary of the method: (§2)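 Compound incubated with GSH (2 mM, 2 equiv) in 50 mM HEPES, pH 7.4, for 2 h at 37 °C. Products resolved by analytical HPLC, with peak identities assigned by LC-MS from retention times.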

Histone deacetylase 8 [4] = molecular target: T3, Histone deacetylase 8 (Homo sapiens, UniProt Q9BY41); test: Inhibition of human recombinant HDAC8 using MAZ1675 as fluorogenic substrate measured every 5 mins by optimized homogenous fluorescence based assay
T3 sequence (Q9BY41 whole entry): T1 sequence (whole entry) with A153C

Histone deacetylase 2 = Histone deacetylase 2 (Homo sapiens, UniProt Q92769); test: Inhibition of human recombinant HDAC2 using MAZ1600 as fluorogenic substrate measured every 5 mins by optimized homogenous fluorescence based assay
Histone deacetylase 3 = Histone deacetylase 3 (Homo sapiens, UniProt O15379); test: Inhibition of human recombinant HDAC3 using MAZ1600 as fluorogenic substrate measured every 5 mins by optimized homogenous fluorescence based assay
[5] = molecular target: T4, Histone deacetylase 8 (Homo sapiens) (UniProt Q9BY41); test: Binding affinity to human wild type HDAC8 assessed as loss of activity at 2 to 10 uM by Fluor-de-Lys activity assay
T4 sequence (whole entry): T1 sequence (whole entry) with A153C

Jurkat [6] = test: Cytotoxicity against human Jurkat cells assessed as cell proliferation at 50 uM after 70 hrs by MTS assay; assay type: functional, cell-based
Summary of the method: (§3)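 HH and Jurkat cells in RPMI 1640 + 10% FBS, seeded at 20 000 cells/well. Exposed directly to compound (0.5–128 μM) for 70 h. MTS reagent added for 4 h at 37 °C, absorbance at 490 nm. Each concentration run in triplicate, 2–3 trials.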

Histone deacetylase 1 = Histone deacetylase 1 (Homo sapiens, UniProt Q13547); test: Inhibition of human recombinant HDAC1 using MAZ1600 as fluorogenic substrate measured every 5 mins by optimized homogenous fluorescence based assay
HH [7] = test: Cytotoxicity against human HH cells assessed as cell proliferation at 50 uM after 70 hrs by MTS assay; assay type: functional, cell-based; summary of the method: as §3
[8] = Cytotoxicity against mouse NIH/3T3 cells assessed as cell proliferation at 50 uM after 70 hrs by MTS assay; assay type: cell-based; conditions: nih3t3, 70 h
Summary of the method: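 NIH/3T3 cells in DMEM + 10% FBS, seeded at 5000 cells/well and allowed to attach for 16 h at 37 °C, 5% CO2. Then exposed to compound for 70 h. MTS reagent added for 2 h, absorbance at 490 nm. Triplicate wells, 2–3 trials.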

[9] = Retention time of the compound in HEPES buffer treated with SAHA-TAP at pH 7.4 by LC-MS analysis in presence of GSH; assay type: physicochemical; summary of the method: as §2
[10] = Stability in human plasma assessed as compound remaining after 2 hrs by HPLC analysis; assay type: ADME, cell-free; conditions: read-out: Stability
Summary of the method: (§4)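 Pooled normal human plasma pre-warmed 2 min at 37 °C, spiked from a 5.0 mM DMSO stock, run in duplicate. Aliquots taken at 0–120 min, quenched with ACN, centrifuged and filtered. Analysed by reverse-phase C18 HPLC; percent parent is peak area relative to the 0 min sample.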

Jurkat [11] = test: Effect on alpha-actin level in human Jurkat cells at 6 to 20 uM after 4 hrs by Western blot analysis; assay type: ADME, cell-based
Summary of the method: (§5)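 Log-phase HH or Jurkat cells at 70% confluence treated 4 h, harvested, lysed in RIPA with protease inhibitors. Protein normalised by BCA, run on 10% SDS-PAGE and blotted to PVDF. Probed with anti-actin–HRP (plus acetylated-tubulin and tubulin antibodies) and detected by chemiluminescence.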

[12] = tested on: T1, Histone deacetylase 8 (Homo sapiens), Q9BY41 [C153A]; test: Time-dependent inhibition of human HDAC8 C153A mutant by Fluor-de-Lys activity assay; summary of the method: as §1
[13] = molecular target: T5, Histone deacetylase (Homo sapiens) (UniProt Q13547+O15379+Q9UBN7+Q92769+Q9UQL6+Q8WUI4+Q9BY41+Q96DB2+P56524+Q9UKV0+Q969S8); conditions: Jurkat, 6 to 20 uM
[14] = molecular target: T5, Histone deacetylase (Homo sapiens); conditions: HH, 6 to 20 uM
[15] = Cytotoxicity against mouse NIH/3T3 cells assessed as cell proliferation after 70 hrs by MTS assay; assay type: ADME, cell-based; conditions: NIH3T3, 70 h
HH [16] = test: Effect on alpha-actin level in human HH cells at 6 to 20 uM after 4 hrs by Western blot analysis; assay type: ADME, cell-based; summary of the method: as §5
HH [17] = test: Cytotoxicity against human HH cells assessed as cell proliferation after 70 hrs by MTS assay; assay type: functional, cell-based
[18] = Stability in human plasma assessed as compound remaining after 1 hr by HPLC analysis; assay type: ADME, cell-free; conditions: read-out: Stability; summary of the method: as §4
[19] = molecular target: T4, Histone deacetylase 8 (Homo sapiens)
[20] = Stability of the compound assessed as trypsin (unknown origin)-mediated drug degradation measured as compound remaining after 2 hrs by biochemical assay; assay type: ADME; conditions: human, read-out: Stability
Jurkat [21] = test: Cytotoxicity against human Jurkat cells assessed as cell proliferation after 70 hrs by MTS assay; assay type: functional, cell-based
Albumin = Albumin (Bos taurus, UniProt P02769); test: Stability of the compound assessed as bovine serum albumin-mediated drug degradation measured as compound remaining after 2 hrs by biochemical assay; assay type: ADME; conditions: cattle, read-out: Stability
[22] = molecular target: T4, Histone deacetylase 8 (Homo sapiens); test: Binding affinity to human wild type HDAC8 assessed as retention time for protein fragment after 60 mins of treatment in presence of trypsin (reference value: 84.5 mins)
Summary of the method: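 Recombinant human WT HDAC8 (1.7 μM) incubated with 12 equiv compound (20 μM) for 60 min at 37 °C. Protein isolated by SDS-PAGE, reduced (DTT, 56 °C) and alkylated (iodoacetamide), trypsin-digested overnight at 37 °C. Peptides separated on C18 with a 5–60% ACN gradient and detected by LC-MS/MS.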

[23] = Retention time of the compound in HEPES buffer at pH 7.4 by LC-MS analysis in presence of GSH; assay type: physicochemical; summary of the method: as §2
[24] = Aqueous stability in 50 mM HEPES buffer at pH 7.4 by HPLC chromatogram; assay type: physicochemical
Summary of the method: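 Compound in 50 mM HEPES, pH 7.4, analysed by analytical HPLC right after preparation and again after 24 h at 37 °C, with no thiol present. Stability is read from the parent peak.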

[25] = molecular target: T4, Histone deacetylase 8 (Homo sapiens); test: (§6) Reversible-time dependent inhibition of human wild type HDAC8 by Fluor-de-Lys activity assay; conditions: TDE = time-dependent effect
Histone deacetylase 8 [26] = molecular target: T3, Histone deacetylase 8; test: as §6; conditions: read-out: Ki(app)
[27] = molecular target: T4, Histone deacetylase 8 (Homo sapiens); test: Binding affinity to human wild type HDAC8 assessed as loss of activity measured with in 0.5 hrs by Fluor-de-Lys activity assay

Chain of Histone deacetylase 3 (O15379 whole entry): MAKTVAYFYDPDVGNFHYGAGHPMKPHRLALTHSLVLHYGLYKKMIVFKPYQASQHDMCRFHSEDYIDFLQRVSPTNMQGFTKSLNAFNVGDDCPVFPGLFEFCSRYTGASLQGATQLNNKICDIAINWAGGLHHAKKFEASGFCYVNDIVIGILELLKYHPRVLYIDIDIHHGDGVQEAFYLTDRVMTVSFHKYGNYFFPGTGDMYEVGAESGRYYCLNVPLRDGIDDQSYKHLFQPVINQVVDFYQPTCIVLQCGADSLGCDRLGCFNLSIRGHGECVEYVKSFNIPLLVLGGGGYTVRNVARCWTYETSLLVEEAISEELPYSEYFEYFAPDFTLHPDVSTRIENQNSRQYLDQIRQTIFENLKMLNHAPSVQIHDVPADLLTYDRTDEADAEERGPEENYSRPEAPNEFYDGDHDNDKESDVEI
Chain of Histone deacetylase 1 (Q13547 whole entry): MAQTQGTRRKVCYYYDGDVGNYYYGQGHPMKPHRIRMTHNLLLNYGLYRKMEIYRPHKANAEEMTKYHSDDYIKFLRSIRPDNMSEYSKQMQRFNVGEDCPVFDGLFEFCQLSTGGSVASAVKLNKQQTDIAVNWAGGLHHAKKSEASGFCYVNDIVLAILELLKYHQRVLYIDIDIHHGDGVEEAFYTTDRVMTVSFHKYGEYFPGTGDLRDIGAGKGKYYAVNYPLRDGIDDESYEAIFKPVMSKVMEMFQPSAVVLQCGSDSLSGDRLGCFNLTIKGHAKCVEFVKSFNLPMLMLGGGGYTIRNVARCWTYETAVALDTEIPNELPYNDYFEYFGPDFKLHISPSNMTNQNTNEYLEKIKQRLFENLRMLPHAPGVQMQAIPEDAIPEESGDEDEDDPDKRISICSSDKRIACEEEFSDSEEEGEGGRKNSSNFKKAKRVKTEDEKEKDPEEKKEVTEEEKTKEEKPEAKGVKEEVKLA
Chain of Histone deacetylase 2 (Q92769 whole entry): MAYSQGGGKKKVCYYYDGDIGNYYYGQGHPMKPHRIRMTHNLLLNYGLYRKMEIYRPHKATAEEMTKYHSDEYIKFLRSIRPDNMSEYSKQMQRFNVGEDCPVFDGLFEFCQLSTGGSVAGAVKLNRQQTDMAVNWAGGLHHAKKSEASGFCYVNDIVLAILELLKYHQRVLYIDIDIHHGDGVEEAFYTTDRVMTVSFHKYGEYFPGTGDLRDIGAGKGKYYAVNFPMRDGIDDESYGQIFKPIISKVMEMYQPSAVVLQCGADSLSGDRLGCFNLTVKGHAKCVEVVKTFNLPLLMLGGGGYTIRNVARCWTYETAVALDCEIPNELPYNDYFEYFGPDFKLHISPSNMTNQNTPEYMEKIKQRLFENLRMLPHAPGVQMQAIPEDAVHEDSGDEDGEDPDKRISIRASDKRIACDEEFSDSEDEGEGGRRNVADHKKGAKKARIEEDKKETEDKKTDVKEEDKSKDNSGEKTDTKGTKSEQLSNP
Chain of Albumin (P02769 whole entry, the tested form may be a part): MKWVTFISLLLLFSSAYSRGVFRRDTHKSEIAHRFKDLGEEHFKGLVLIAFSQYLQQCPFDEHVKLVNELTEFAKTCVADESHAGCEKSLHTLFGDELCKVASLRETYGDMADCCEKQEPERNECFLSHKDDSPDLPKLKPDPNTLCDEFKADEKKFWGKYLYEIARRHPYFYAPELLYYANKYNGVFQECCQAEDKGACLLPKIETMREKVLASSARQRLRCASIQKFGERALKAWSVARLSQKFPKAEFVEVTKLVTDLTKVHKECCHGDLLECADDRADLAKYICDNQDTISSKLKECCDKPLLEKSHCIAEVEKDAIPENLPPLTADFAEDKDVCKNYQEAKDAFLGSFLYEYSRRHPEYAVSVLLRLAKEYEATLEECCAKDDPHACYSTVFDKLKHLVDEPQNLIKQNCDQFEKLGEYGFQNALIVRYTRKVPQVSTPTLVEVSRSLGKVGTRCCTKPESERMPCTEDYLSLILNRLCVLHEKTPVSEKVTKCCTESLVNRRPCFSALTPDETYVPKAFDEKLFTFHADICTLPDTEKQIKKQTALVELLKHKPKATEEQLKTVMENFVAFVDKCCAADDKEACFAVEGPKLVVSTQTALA

O=C(CCCCCCC(=O)Nc1ccccc1)NOCc1ccccc1
inhibition [1]: inactive
IC50 [2]: > 10 µM
Activity [3]: Not Active
IC50 (Histone deacetylase 8 [4]): > 10 µM
IC50 (Histone deacetylase 2): > 10 µM
IC50 (Histone deacetylase 3): > 10 µM
inhibition [5]: inactive
inhibition (Jurkat [6]): inactive
IC50 (Histone deacetylase 1): > 10 µM
inhibition (HH [7]): inactive
Activity [8]: Non-toxic

C=C1C(=O)C(C)=C(C)C(=O)C1(C)SC[C@H](NC(=O)CC[C@H](N)C(=O)O)C(=O)NCC(=O)O (stereo partly drawn)
Retention_time [9]: 10.5 min

O=C(CCCCCCC(=O)Nc1ccccc1)NO [VORINOSTAT]
Retention_time [9]: 10.7 min
remaining at 2 h [10]: 55%

CC1=C(C)C(=O)C(CONC(=O)CCCCCCC(=O)Nc2ccccc2)=C(C)C1=O
Activity (Jurkat [11]): Non-toxic
TDI [12]: inactive
IC50 [2]: 0.023 µM
IC50 (Histone deacetylase 8 [4]): 3.84 µM
IC50 (Histone deacetylase 2): 0.255 µM
inhibition [13]: Active
inhibition [14]: Active
EC50 [15]: 9.37 µM
Activity (HH [16]): Non-toxic
IC50 (Histone deacetylase 3): 0.149 µM
EC50 (HH [17]): 3.38 µM
IC50 (Histone deacetylase 1): 0.371 µM
remaining at 1 h [18]: 72%
K1/2 [19]: 8 µM
remaining at 2 h [20]: > 95%
EC50 (Jurkat [21]): 6.05 µM
remaining at 2 h (Albumin): > 95%
remaining at 2 h [10]: 52%
Retention time [22]: 88.5 min
Retention_time [23]: 14.7 min
Stability [24]: > 97%
inhibition [25]: tde
Ki (Histone deacetylase 8 [26]): 7 µM
inhibition [27]: Active
